{"source": "ChEMBL document CHEMBL3297702", "about": "“Improving photodynamic inactivation of bacteria in dentistry: highly effective and fast killing of oral key pathogens with novel tooth-colored type-II photosensitizers” (J Med Chem, 2014)", "key": {"[1]": {"tested_on": "Streptococcus mutans", "assay": "Toxicity in Streptococcus mutans ATCC 25175 assessed as reduction of log10 CFU at 1 to 250 uM incubated for 10 secs under dark condition measured after 48 hrs by agar plating method", "summary_of_the_method": "(§1)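 Dark controls. Overnight BHI cultures (EF, SM, AN aerobic; AA anaerobic; 37 °C) were washed into PBS at 10^7–10^8 cells/mL. They were mixed 1:1 with photosensitizer at final 0–250 µM and incubated 10 s, 7.5 min or 15 min, then kept in the dark for 20, 40 or 120 s. Tenfold dilutions were plated: EF on Mueller-Hinton agar, aerobic 24 h; SM on BHI agar, aerobic 48 h; AN on blood agar, aerobic 48 h; AA on BHI agar, anaerobic 48 h; all at 37 °C. CFU were compared with untreated controls; medians of three independent experiments in triplicate.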"}, "[2]": {"tested_on": "Actinomyces naeslundii", "assay": "Toxicity in Actinomyces naeslundii T14V assessed as reduction of log10 CFU at 1 to 250 uM incubated for 10 secs under dark condition measured after 48 hrs by agar plating method", "assay_type": "organism-based", "details": "in vivo", "summary_of_the_method": "as §1"}, "[3]": {"tested_on": "Aggregatibacter actinomycetemcomitans", "assay": "Toxicity in Aggregatibacter actinomycetemcomitans ATCC 43718 assessed as reduction of log10 CFU under dark condition at 1 to 250 uM incubated for 10 secs under dark condition measured after 48 hrs by agar plating method", "parameters": "species or system Y4", "summary_of_the_method": "as §1"}, "[4]": {"tested_on": "Streptococcus mutans", "assay": "Photodynamic inactivation of Streptococcus mutans ATCC 25175 assessed as reduction of log10 CFU at 100 uM incubated prior to irradiation with 25 j/cm'2 for 20 secs measured after 48 hrs by agar plating method (reference value: <1 no unit)", "assay_type": "functional"}, "[5]": {"tested_on": "Actinomyces naeslundii", "assay": "Photodynamic inactivation of Actinomyces naeslundii T14V assessed as reduction of log10 CFU at 10 uM incubated prior to irradiation with 150 j/cm'2 for 120 secs measured after 48 hrs by agar plating method (reference value: <1 no unit)", "assay_type": "functional", "summary_of_the_method": "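A. naeslundii T14V grown overnight at 37 °C, shaken, aerobically in BHI broth. Harvested at stationary phase, resuspended in PBS to 10^7–10^8 bacteria/mL (OD600). Mixed 1:1 with PS (final 0–250 µM) or water, 10 s incubation, then blue photopolymerizer light (1260 ± 50 mW/cm2) or dark. Tenfold dilutions plated on blood agar, aerobic 37 °C 48 h, CFU counted; medians of three independent experiments in triplicate.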"}, "[6]": {"assay": "Stability of the compound in D2O assessed as aggregation at 1 to 20 mM by NMR analysis", "assay_type": "physicochemical", "details": "20000 µM", "summary_of_the_method": "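¹H NMR, aromatic region, in D2O at 1, 5, 10 and 20 mM; shifts referenced to external TMS, 1 ppm = 400 Hz; spectra compared across concentrations for dimerisation.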"}, "[7]": {"assay": "Stability of the compound in D2O assessed as aggregate formation by measuring shift of spectrum in aromatic region at > 0.5 ppm at 50 to 90 degC by NMR analysis", "assay_type": "physicochemical"}, "[8]": {"tested_on": "Enterococcus faecalis", "assay": "Photodynamic inactivation of biofilm of Enterococcus faecalis ATCC 29212 monospecies assessed as reduction of log10 CFU at 100 uM preincubated for 60 mins followed by irradiation with 600 mW/cm'2 for 120 secs measured after 24 hrs by agar plating method", "assay_type": "functional"}, "[9]": {"tested_on": "Enterococcus faecalis", "assay": "Toxicity in Enterococcus faecalis ATCC 29212 assessed as reduction of log10 CFU at 1 to 250 uM incubated for 10 secs to 15 mins under dark condition measured after 24 hrs by agar plating method", "assay_type": "organism-based", "details": "in vivo", "summary_of_the_method": "as §1"}, "[10]": {"tested_on": "Streptococcus mutans", "assay": "Toxicity in Streptococcus mutans ATCC 25175 assessed as reduction of log10 CFU at 1 to 250 uM incubated for 10 secs to 15 mins under dark condition measured after 48 hrs by agar plating method", "summary_of_the_method": "as §1"}, "[11]": {"tested_on": "Actinomyces naeslundii", "assay": "Toxicity in Actinomyces naeslundii T14V assessed as reduction of log10 CFU at 1 to 250 uM incubated for 10 secs to 15 mins under dark condition measured after 48 hrs by agar plating method", "assay_type": "organism-based", "details": "in vivo", "summary_of_the_method": "as §1"}, "[12]": {"tested_on": "Aggregatibacter actinomycetemcomitans", "assay": "Toxicity in Aggregatibacter actinomycetemcomitans ATCC 43718 assessed as reduction of log10 CFU under dark condition at 1 to 250 uM incubated for 10 secs to 15 mins under dark condition measured after 48 hrs by agar plating method", "parameters": "species or system Y4", "summary_of_the_method": "as §1"}, "[13]": {"tested_on": "Enterococcus faecalis", "assay": "Photodynamic inactivation of biofilm of Enterococcus faecalis ATCC 29212 polyspecies assessed as reduction of log10 CFU at 100 uM preincubated for 60 mins followed by irradiation with 600 mW/cm'2 for 120 secs measured after 24 hrs by agar plating method", "assay_type": "functional"}, "[14]": {"tested_on": "Actinomyces naeslundii", "assay": "Photodynamic inactivation of biofilm of Actinomyces naeslundii T14V monospecies assessed as reduction of log10 CFU at 100 uM preincubated for 60 mins followed by irradiation with 600 mW/cm'2 for 120 secs measured after 28 hrs by agar plating method", "assay_type": "functional"}, "[15]": {"tested_on": "Actinomyces naeslundii", "assay": "Photodynamic inactivation of biofilm of Actinomyces naeslundii T14V polyspecies assessed as reduction of log10 CFU at 100 uM preincubated for 60 mins followed by irradiation with 600 mW/cm'2 for 120 secs measured after 28 hrs by agar plating method", "assay_type": "functional"}}, "data": [{"compound": "C[N+](C)(CCO)CC1=Cc2cccc3cccc(c23)C1=O.[Cl-]", "values": [{"measurement": "Activity", "setting": "[1]", "value": "Non-toxic"}, {"measurement": "Activity", "setting": "[2]", "value": "Non-toxic"}, {"measurement": "Activity", "setting": "[3]", "value": "Non-toxic"}, {"measurement": "log10cfu", "setting": "[4]", "value": ">6"}, {"measurement": "log10cfu", "setting": "[5]", "value": "<5"}]}, {"compound": "C[N+](C)(C)CC1=Cc2cccc3cccc(c23)C1=O.[Cl-]", "values": [{"measurement": "Stability", "setting": "[6]", "value": "Unstable"}, {"measurement": "Activity", "setting": "[7]", "value": 70, "unit": "mM"}]}, {"compound": "O=C1C(C[n+]2ccccc2)=Cc2cccc3cccc1c23.[Cl-]", "values": [{"measurement": "log10cfu", "setting": "[8]", "value": ">5"}, {"measurement": "Activity", "setting": "[9]", "value": "Non-toxic"}, {"measurement": "Activity", "setting": "[10]", "value": "Non-toxic"}, {"measurement": "Activity", "setting": "[11]", "value": "Non-toxic"}, {"measurement": "Activity", "setting": "[12]", "value": "Non-toxic"}, {"measurement": "log10cfu", "setting": "[4]", "value": ">6"}, {"measurement": "log10cfu", "setting": "[13]", "value": ">5"}, {"measurement": "log10cfu", "setting": "[14]", "value": ">5"}, {"measurement": "log10cfu", "setting": "[15]", "value": ">5"}]}]}
